From ChEMBL document CHEMBL2375244 (J Med Chem, 2013)
Activity calls are given as the source filed them. The calls are words filed in the database; no cut-off is given here.

Legend:
[1] = target: CDK2/Cyclin A2 (Homo sapiens, UniProt P24941); assay: Inhibition of human CDK2/Cyclin A2 using PKTPKKAKKL as substrate by P33-radiolabeled assay; assay type: protein-complex assay
Outline: (§1)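 Radiometric (P33) kinase assay run by a contract lab on CDK–cyclin complexes. Inhibitor tested in duplicate at 0.05 nM to 1000 nM with ATP at 10 μM. […] For the in-house assays, IC50 was obtained by Hill-equation fitting.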

[2] = test system: SW872; assay: Cytotoxicity against human SW872 cells after 72 hrs by resazurin/resorufin-based fluorescence assay; assay type: functional, cell-based; settings: SW872, 72 h
[3] = test system: BT-549; assay: Cytotoxicity against human BT549 cells after 72 hrs by resazurin/resorufin-based fluorescence assay; assay type: functional, cell-based; settings: BT-549, 72 h
Outline: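 CellTiter-Blue viability: 1200 cells per well seeded, incubated overnight at 37 °C, 5% CO₂; drugs serially diluted 2:3 in medium, four replicate wells per concentration plus four diluent-only control wells; 72 h exposure; resazurin reduction to resorufin read by fluorescence (579 nm ex/584 nm em). IC50 is the average of three data sets, each using nine concentrations between 0.004 μM and 12.5 μM.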

[4] = target: Cyclin-dependent kinase 2 (Homo sapiens) (UniProt P24941); assay: Inhibition of CDK2-mediated Rb phosphorylation at Ser 807/811 in human A673 cells at 0.25 uM after 24 hrs by immunoblotting analysis; assay type: cell-based
Outline: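 Asynchronously growing A-673 cells at ~70% confluence were exposed for 24 h to increasing concentrations, then lysed. 50 μg protein per lane on 10% SDS-PAGE, transferred to nitrocellulose. Phospho-Rb Ser807/811 antibody, with β-actin as loading control, detected with fluorescent secondary antibodies on an infrared scanner.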

[5] = target: Cyclin-dependent kinase 4/cyclin D1 (Homo sapiens) (UniProt P11802+P24385); assay: Inhibition of human CDK4/Cyclin D1 at 0.1 uM incubated for 15 mins prior to substrate addition measured after 90 mins by P33-radiolabeled assay relative to control; assay type: protein-complex assay
[6] = test system: SK-ES1; assay: Cytotoxicity against human SK-ES-1 cells after 72 hrs by resazurin/resorufin-based fluorescence assay; assay type: functional, cell-based; settings: SK-ES1, 72 h
[7] = target: Cyclin-dependent kinase 2/cyclin E1 (Homo sapiens) (UniProt P24864+P24941); assay: Inhibition of human CDK2/Cyclin E at 0.1 uM incubated for 15 mins prior to substrate addition measured after 90 mins by P33-radiolabeled assay relative to control; assay type: protein-complex assay
[8] = Cytotoxicity against human MDA-MB-436 cells after 72 hrs by resazurin/resorufin-based fluorescence assay; assay type: functional, cell-based; settings: MDA-MB-436, 72 h
[9] = Cytotoxicity against human RPMI18226 cells after 72 hrs by resazurin/resorufin-based fluorescence assay; assay type: functional, cell-based; settings: RPMI18226, 72 h
[10] = target: CDK9/Cyclin K (Homo sapiens) (UniProt P50750+O75909); assay: Inhibition of human CDK9/Cyclin K at 0.1 uM incubated for 15 mins prior to substrate addition measured after 90 mins by P33-radiolabeled assay relative to control; assay type: protein-complex assay
Outline: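 Kinome profiling (339-kinase panel) by a contract lab using a P33-radiolabel assay. Each kinase was tested at a single compound concentration of 0.1 μM, in duplicate, with ATP at 10 μM.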

[11] = test system: U-266; assay: Cytotoxicity against human U266 cells after 72 hrs by resazurin/resorufin-based fluorescence assay; assay type: functional, cell-based; settings: U-266, 72 h
[12] = target: Dual specificity tyrosine-phosphorylation-regulated kinase 1A (Homo sapiens) (UniProt Q13627); assay: Inhibition of human DYRK1A at 0.1 uM incubated for 15 mins prior to substrate addition measured after 90 mins by P33-radiolabeled assay relative to control
[13] = test system: A673; assay: Induction of apoptosis in human A673 cells assessed as caspase-3 activation at 0.05 uM to 5 uM after 24 hrs by luminescence assay relative to control; assay type: functional
Outline: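 Caspase-3/7 activation measured with a Caspase-Glo 3/7 luminescent assay. Cells were plated as for the high-throughput viability assay and exposed for 24 h to serial dilutions. EC50 was obtained from the dose-response.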

[14] = target: CDK9/Cyclin K (Homo sapiens, UniProt P50750); assay: Inhibition of CDK9/Cyclin K (unknown origin)-mediated phosphorylation of peptide substrate incubated for 15 mins prior to substrate addition measured after 90 mins by P33-radiolabeled assay; assay type: protein-complex assay; outline: as §1
Chain of CDK9/Cyclin K (P50750 whole entry): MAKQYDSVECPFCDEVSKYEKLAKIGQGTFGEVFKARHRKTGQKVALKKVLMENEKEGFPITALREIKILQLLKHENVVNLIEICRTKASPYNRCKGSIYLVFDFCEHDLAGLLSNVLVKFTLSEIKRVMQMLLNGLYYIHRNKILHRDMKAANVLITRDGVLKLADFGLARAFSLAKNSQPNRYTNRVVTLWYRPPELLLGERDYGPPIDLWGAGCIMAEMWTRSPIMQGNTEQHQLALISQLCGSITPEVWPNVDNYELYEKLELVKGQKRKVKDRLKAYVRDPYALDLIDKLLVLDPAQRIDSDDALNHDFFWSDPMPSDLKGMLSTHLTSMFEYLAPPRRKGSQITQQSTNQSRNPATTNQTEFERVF
Chain of CDK9/Cyclin K (O75909 whole entry, further chain): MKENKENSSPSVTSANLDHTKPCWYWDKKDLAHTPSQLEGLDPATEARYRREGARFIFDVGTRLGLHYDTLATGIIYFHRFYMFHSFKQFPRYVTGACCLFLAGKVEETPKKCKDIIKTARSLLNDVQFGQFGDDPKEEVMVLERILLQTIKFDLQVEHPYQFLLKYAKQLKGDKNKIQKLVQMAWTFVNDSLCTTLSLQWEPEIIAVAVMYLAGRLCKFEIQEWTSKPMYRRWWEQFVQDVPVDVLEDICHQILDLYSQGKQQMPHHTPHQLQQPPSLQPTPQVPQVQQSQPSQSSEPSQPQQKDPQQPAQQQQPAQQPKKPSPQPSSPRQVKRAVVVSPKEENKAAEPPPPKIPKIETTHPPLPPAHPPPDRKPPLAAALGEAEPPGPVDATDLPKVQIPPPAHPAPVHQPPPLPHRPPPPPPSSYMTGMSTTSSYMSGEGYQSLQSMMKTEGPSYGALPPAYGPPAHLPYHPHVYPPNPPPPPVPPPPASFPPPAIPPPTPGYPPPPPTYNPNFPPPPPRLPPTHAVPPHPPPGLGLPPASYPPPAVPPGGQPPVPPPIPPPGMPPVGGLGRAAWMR

[15] = test system: SK-UT-1; assay: Cytotoxicity against human SK-UT-1 cells after 72 hrs by resazurin/resorufin-based fluorescence assay; assay type: functional, cell-based; settings: SK-UT-1, 72 h
[16] = test system: MDA-MB-231; assay: Cytotoxicity against human MDA-MB-231 cells after 72 hrs by resazurin/resorufin-based fluorescence assay; assay type: functional, cell-based; settings: MDA-MB-231, 72 h
[17] = target: CDK2/Cyclin A1 (Homo sapiens) (UniProt P24941+P78396); assay: Inhibition of human CDK2/Cyclin A1 at 0.1 uM incubated for 15 mins prior to substrate addition measured after 90 mins by P33-radiolabeled assay relative to control; assay type: protein-complex assay
[18] = target: Cyclin-dependent kinase 5/CDK5 activator 1 (Homo sapiens, UniProt Q00535); assay: Inhibition of CDK5/P25 (unknown origin)-mediated phosphorylation of peptide substrate incubated for 15 mins prior to substrate addition measured after 90 mins by P33-radiolabeled assay; assay type: protein-complex assay
Chain of Cyclin-dependent kinase 5/CDK5 activator 1 (Q00535 whole entry): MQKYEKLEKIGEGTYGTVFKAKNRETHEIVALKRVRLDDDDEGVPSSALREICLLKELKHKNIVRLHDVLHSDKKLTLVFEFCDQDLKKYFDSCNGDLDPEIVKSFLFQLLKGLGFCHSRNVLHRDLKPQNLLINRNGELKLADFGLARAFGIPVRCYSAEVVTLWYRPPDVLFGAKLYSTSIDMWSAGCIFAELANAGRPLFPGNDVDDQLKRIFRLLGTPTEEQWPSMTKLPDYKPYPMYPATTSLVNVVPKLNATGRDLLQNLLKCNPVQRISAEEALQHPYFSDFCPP
Chain of Cyclin-dependent kinase 5/CDK5 activator 1 (Q15078 whole entry, further chain): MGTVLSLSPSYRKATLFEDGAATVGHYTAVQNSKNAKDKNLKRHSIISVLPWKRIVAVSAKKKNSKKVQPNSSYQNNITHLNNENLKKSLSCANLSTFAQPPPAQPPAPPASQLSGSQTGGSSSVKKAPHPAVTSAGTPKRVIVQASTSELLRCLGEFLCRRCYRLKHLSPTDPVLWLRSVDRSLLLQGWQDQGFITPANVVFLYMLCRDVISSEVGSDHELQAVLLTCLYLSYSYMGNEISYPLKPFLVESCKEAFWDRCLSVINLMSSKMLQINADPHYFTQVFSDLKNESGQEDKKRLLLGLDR

[19] = target: Mitogen-activated protein kinase 15 (Homo sapiens) (UniProt Q8TD08); assay: Inhibition of human ERK7 at 0.1 uM incubated for 15 mins prior to substrate addition measured after 90 mins by P33-radiolabeled assay relative to control
[20] = target: Glycogen synthase kinase-3 beta (Homo sapiens, UniProt P49841); assay: Inhibition of GSK3beta (unknown origin)-mediated phosphorylation of peptide substrate incubated for 15 mins prior to substrate addition measured after 90 mins by P33-radiolabeled assay
Chain of Glycogen synthase kinase-3 beta (P49841 whole entry): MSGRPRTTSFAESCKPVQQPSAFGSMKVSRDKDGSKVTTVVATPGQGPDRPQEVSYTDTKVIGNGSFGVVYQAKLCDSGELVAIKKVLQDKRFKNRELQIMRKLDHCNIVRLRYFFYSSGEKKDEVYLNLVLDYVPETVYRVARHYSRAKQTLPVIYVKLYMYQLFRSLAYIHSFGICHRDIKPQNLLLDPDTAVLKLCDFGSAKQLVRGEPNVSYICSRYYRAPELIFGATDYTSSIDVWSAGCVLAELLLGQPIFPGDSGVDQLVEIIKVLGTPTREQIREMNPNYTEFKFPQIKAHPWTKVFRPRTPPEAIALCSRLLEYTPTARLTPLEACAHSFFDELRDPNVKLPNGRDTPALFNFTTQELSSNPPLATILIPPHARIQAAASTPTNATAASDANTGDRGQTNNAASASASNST

[21] = target: T1, Cyclin-dependent kinase 5/CDK5 activator 1 (Homo sapiens) (UniProt Q00535+Q15078); assay: Inhibition of human CDK5/P35 at 0.1 uM incubated for 15 mins prior to substrate addition measured after 90 mins by P33-radiolabeled assay relative to control; assay type: protein-complex assay
T1 sequence (Q00535 whole entry): as the sequence (Q00535 whole entry) above
T1 sequence (Q15078 99-307 partner limits assumed): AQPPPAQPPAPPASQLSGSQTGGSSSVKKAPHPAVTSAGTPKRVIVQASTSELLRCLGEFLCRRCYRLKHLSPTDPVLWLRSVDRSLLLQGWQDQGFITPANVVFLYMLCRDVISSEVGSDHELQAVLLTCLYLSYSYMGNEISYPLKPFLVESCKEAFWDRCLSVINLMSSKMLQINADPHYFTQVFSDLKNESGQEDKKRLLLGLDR

[22] = test system: HOS-TE85; assay: Cytotoxicity against human MNNG-HOS cells after 72 hrs by resazurin/resorufin-based fluorescence assay; assay type: functional, cell-based; settings: HOS-TE85, 72 h
[23] = target: Cyclin-dependent kinase 4/cyclin D1 (Homo sapiens, UniProt P11802); assay: Inhibition of CDK4/Cyclin D1 (unknown origin)-mediated phosphorylation of peptide substrate incubated for 15 mins prior to substrate addition measured after 90 mins by P33-radiolabeled assay; assay type: protein-complex assay
Chain of Cyclin-dependent kinase 4/cyclin D1 (P11802 whole entry): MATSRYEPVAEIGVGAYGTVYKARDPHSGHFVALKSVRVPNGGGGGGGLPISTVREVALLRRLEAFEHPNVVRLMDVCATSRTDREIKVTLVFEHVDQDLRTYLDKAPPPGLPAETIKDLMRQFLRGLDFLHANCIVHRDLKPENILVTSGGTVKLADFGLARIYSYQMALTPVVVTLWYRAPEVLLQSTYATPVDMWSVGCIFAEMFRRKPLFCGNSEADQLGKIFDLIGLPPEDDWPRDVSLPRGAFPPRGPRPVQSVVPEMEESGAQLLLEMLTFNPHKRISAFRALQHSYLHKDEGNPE
Chain of Cyclin-dependent kinase 4/cyclin D1 (P24385 whole entry, further chain): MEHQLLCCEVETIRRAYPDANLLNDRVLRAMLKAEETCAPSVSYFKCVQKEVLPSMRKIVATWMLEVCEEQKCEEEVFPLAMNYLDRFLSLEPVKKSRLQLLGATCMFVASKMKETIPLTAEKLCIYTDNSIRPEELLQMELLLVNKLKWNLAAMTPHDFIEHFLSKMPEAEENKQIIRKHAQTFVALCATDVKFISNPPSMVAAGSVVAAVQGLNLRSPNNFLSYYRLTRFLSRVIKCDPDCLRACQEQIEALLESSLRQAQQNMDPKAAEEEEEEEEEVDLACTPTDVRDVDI

[24] = target: T1, Cyclin-dependent kinase 5/CDK5 activator 1 (Homo sapiens); assay: Inhibition of human CDK5/P25 at 0.1 uM incubated for 15 mins prior to substrate addition measured after 90 mins by P33-radiolabeled assay relative to control; assay type: protein-complex assay
[25] = target: Cyclin-dependent kinase 7/ cyclin H (Homo sapiens, UniProt P50613); assay: Inhibition of CDK7/Cyclin H (unknown origin)-mediated phosphorylation of peptide substrate incubated for 15 mins prior to substrate addition measured after 90 mins by P33-radiolabeled assay; assay type: protein-complex assay
[26] = target: Cyclin-dependent kinase 1/cyclin B1 (Homo sapiens) (UniProt P06493+P14635); assay: Inhibition of human CDK1/Cyclin B at 0.1 uM incubated for 15 mins prior to substrate addition measured after 90 mins by P33-radiolabeled assay relative to control; assay type: protein-complex assay
Chain of Cyclin-dependent kinase 1/cyclin B1 (Homo sapiens) (P06493 whole entry, looked up): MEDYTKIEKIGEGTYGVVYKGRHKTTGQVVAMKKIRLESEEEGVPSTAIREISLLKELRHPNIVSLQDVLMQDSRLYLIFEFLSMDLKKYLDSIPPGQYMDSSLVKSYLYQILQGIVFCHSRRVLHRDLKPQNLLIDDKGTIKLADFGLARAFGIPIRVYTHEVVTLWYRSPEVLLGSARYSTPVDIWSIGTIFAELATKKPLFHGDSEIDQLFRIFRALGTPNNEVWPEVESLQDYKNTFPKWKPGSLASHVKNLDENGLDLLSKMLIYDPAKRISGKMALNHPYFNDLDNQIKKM
Chain of Cyclin-dependent kinase 1/cyclin B1 (Homo sapiens) (P14635 whole entry, looked up): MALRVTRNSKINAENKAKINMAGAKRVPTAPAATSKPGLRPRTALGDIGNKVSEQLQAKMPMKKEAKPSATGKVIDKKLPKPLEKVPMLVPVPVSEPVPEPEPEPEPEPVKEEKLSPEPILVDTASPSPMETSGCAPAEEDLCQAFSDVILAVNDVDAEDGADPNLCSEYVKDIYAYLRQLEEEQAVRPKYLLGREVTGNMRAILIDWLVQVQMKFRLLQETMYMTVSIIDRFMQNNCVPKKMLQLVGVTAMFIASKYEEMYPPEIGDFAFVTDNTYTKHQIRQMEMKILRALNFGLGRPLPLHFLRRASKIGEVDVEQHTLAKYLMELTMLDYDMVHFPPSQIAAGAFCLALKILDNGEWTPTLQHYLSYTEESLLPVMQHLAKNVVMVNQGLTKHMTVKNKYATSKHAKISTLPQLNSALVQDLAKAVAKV

[27] = target: Serine/threonine-protein kinase TAO1 (Homo sapiens) (UniProt Q7L7X3); assay: Inhibition of human TAO1 at 0.1 uM incubated for 15 mins prior to substrate addition measured after 90 mins by P33-radiolabeled assay relative to control
Chain of Serine/threonine-protein kinase TAO1 (Homo sapiens) (Q7L7X3 whole entry): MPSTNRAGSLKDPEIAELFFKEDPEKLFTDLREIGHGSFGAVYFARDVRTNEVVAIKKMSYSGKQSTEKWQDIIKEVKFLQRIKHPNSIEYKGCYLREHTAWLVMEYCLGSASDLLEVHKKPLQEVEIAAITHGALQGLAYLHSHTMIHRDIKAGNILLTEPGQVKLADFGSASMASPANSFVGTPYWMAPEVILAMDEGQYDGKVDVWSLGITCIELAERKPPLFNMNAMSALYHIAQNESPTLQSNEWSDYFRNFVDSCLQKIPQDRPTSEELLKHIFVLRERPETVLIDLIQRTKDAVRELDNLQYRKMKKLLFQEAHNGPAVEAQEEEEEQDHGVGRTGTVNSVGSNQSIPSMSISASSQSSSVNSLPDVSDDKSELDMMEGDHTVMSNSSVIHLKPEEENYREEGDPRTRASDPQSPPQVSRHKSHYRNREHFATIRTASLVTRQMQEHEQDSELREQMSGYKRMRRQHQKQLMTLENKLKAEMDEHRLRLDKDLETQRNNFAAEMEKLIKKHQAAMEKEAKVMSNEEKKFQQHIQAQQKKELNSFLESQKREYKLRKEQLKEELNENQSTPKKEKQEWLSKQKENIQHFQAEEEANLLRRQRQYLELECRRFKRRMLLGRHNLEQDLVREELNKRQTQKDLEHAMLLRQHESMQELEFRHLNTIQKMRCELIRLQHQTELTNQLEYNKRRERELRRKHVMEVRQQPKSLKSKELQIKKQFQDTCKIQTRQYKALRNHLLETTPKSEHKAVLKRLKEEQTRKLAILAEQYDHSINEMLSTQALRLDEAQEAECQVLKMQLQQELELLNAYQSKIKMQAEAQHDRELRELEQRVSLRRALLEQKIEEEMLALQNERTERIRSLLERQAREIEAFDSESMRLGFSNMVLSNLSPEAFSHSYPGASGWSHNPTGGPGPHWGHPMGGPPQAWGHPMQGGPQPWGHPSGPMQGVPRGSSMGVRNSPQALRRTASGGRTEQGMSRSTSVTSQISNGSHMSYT

IC50 [1]: 1.5 nM | inhibition [4]: Active | inhibition [5]: 80% | inhibition [7]: 90% | inhibition [10]: 80% | inhibition [12]: 50% | IC50 [14]: 13 nM | inhibition [17]: 90% | IC50 [18]: 1.5 nM | IC50 [20]: 107 nM | inhibition [21]: 90% | IC50 [23]: 4 nM | inhibition [24]: 90% | IC50 [25]: > 1000 nM | inhibition [26]: 90% | inhibition [27]: 60%
Structure (SMILES): Nc1nc(Nc2ccc(S(N)(=O)=O)cc2)sc1C(=O)c1ccccc1[N+](=O)[O-]
IC50 [2]: 6900 nM | IC50 [3]: > 10000 nM | IC50 [6]: 560 nM | IC50 [8]: 2000 nM | IC50 [9]: > 10000 nM | IC50 [11]: 1800 nM | Activity [13]: 196% | IC50 [15]: 1400 nM | IC50 [16]: 1500 nM | inhibition [19]: 70% | IC50 [22]: 3000 nM
